Laboratory results reported in ChEMBL document CHEMBL4433206, “Novel Lysine-Based Thioureas as Mechanism-Based Inhibitors of Sirtuin 2 (SIRT2) with Anticancer Activity in a Colorectal Cancer Murine Model” (J Med Chem, 2019).
Active and inactive are the calls of the source. No cut-off for these calls is given here.

Tests used:
[1] = target: T1, NAD-dependent protein deacetylase sirtuin-3, mitochondrial (Homo sapiens, UniProt Q9NTG7); assay: Inhibition of human SIRT3 assessed as reduction in deacetylase activity using acetylated H3K9 as substrate preincubated for 15 mins followed by substrate addition and measured after 15 mins by UV-HPLC analysis
T1 sequence (Q9NTG7 whole entry): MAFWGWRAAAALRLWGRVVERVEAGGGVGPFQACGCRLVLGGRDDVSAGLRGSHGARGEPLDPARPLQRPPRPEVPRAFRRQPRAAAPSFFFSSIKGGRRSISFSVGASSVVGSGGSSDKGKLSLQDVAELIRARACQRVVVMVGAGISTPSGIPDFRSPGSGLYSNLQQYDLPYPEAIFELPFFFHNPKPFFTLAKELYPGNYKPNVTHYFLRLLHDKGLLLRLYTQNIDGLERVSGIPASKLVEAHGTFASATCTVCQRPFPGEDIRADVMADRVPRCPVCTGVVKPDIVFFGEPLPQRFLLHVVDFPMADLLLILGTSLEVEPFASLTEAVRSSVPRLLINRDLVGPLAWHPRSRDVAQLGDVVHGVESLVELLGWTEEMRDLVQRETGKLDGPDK

[2] = Cytotoxicity against human HME1 cells after 72 hrs by CellTiter-Blue assay; assay type: cell-based
In short: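 Cells were seeded per well (HCT116 1000; MDA-MB-231, MDA-MB-468, NCI-H23, A549, SW948 2000; MCF7, BxPC-3, HME1 3000) and left 20 h at 37 °C. Inhibitor was added at 1–100 μM final for 72 h at 37 °C. CellTiter-Blue was then added for 4 h, and fluorescence was read at ex 560/em 590 nm.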

[3] = target: T2, NAD-dependent protein deacetylase sirtuin-1 (Homo sapiens, UniProt Q96EB6); assay: Inhibition of human SIRT1 deacetylase activity using acetylated H3K9 as substrate preincubated for 15 mins followed by substrate addition and measured after 3 mins by UV-HPLC analysis
T2 sequence (Q96EB6 whole entry): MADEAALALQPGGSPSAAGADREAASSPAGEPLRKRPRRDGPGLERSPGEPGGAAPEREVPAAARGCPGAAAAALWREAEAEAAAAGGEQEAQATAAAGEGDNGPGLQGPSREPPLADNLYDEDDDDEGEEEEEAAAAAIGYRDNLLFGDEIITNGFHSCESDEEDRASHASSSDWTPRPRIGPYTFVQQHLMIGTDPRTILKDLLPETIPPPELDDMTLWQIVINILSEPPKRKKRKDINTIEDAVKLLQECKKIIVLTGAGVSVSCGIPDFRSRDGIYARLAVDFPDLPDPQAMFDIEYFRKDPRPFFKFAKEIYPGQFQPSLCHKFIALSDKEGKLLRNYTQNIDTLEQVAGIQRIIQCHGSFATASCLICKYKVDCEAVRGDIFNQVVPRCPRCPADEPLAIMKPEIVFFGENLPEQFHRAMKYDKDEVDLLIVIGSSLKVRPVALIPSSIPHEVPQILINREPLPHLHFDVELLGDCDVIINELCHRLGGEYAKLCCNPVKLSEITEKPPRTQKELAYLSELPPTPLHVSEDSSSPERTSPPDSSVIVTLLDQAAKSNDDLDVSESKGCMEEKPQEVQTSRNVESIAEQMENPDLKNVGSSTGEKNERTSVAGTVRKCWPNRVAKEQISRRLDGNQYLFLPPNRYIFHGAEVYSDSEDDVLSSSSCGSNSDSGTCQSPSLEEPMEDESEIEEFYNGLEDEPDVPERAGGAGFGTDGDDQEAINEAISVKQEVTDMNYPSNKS

[4] = target: T3, NAD-dependent protein deacetylase sirtuin-2 (Homo sapiens, UniProt Q8IXJ6); assay: Inhibition of recombinant human N-terminal His6-tagged/SUMO-fused SIRT2 (38 to 356 residues) expressed in Escherichia coli BL21 assessed as reduction in deacetylase activity using acetylated H3K9 as substrate preincubated for 15 mins followed by substrate addition and measured after 6 mins by UV-HPLC analysis
T3 sequence (Q8IXJ6 whole entry): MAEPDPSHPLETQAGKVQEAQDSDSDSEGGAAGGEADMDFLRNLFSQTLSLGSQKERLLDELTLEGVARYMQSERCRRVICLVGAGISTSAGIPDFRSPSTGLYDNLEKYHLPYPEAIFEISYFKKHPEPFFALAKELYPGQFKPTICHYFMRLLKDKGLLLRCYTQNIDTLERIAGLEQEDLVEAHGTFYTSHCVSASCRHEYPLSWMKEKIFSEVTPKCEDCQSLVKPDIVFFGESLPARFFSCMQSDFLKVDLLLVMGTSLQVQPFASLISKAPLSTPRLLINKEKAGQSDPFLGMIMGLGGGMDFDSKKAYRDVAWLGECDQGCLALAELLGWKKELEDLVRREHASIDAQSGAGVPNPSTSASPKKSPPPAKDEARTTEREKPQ

[5] = target: T4, NAD-dependent protein deacetylase sirtuin-2 (Homo sapiens) (UniProt Q8IXJ6); assay: Inhibition of SIRT2 in human HCT116 cells assessed as increase in alpha-tubulin acetylation at 50 uM incubated for 6 hrs by DAPI staining-based laser scanning confocal microscopic analysis; assay type: cell-based
T4 sequence (whole entry): T3 sequence (Q8IXJ6 whole entry)
In short: (§1)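 HCT116 cells were seeded at 400 000 on poly-D-lysine-coated glass-bottom dishes and grown 24 h. Cells were treated with DMSO or inhibitor for 6 h at 37 °C, fixed in ice-cold methanol, and blocked in TBS/0.1% Triton X-100/5% BSA. They were stained with anti-acetyl α-tubulin (1:100, overnight, 4 °C), then Cy3 anti-mouse, and mounted with DAPI. Imaging was by confocal microscopy.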

[6] = target: T4, NAD-dependent protein deacetylase sirtuin-2 (Homo sapiens); assay: Inhibition of SIRT2 in human HCT116 cells assessed as increase in alpha-tubulin acetylation at 25 uM incubated for 6 hrs by DAPI staining-based laser scanning confocal microscopic analysis; assay type: cell-based; in short: as §1
[7] = target: T5, NAD-dependent protein deacetylase sirtuin-1 (Homo sapiens) (UniProt Q96EB6); assay: Inhibition of SIRT1 in human HCT116 cells assessed as increase in acetylated p53 K382 level at 25 uM after 6 hrs by Western blot analysis; assay type: cell-based
T5 sequence (whole entry): T2 sequence (Q96EB6 whole entry)

Homo sapiens = species: Homo sapiens; assay: Selectivity ratio of IC50 for human SIRT1 to IC50 for recombinant human N-terminal His6-tagged/SUMO-fused SIRT2 (38 to 356 residues) expressed in Escherichia coli BL21
In short: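 Purified human sirtuin (SIRT1 0.05 μM, SIRT2 0.2 μM) in 20 mM Tris, 1 mM NAD⁺, 1 mM DTT, pH 8.0 was preincubated with inhibitor (0.002–417 μM, duplicate, DMSO control) for 15 min at 37 °C. Acetyl-H3K9 peptide (10 μM) was then added, and the reaction ran at 37 °C (SIRT1 3 min, SIRT2 6 min; 10–18% conversion). It was quenched with HCl/acetic acid and analysed by reverse-phase HPLC with UV at 215/326 nm.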

[8] = target: T5, NAD-dependent protein deacetylase sirtuin-1 (Homo sapiens); assay: Inhibition of SIRT1 in Trichostatin A treated human HCT116 cells assessed as increase in acetylated p53 K382 level after 6 hrs by Western blot analysis
In short: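 HCT116 cells were seeded at 400 000 per well, grown 24 h, then cotreated with 400 nM TSA and inhibitor (25 μM, or 10–50 μM) for 6 h at 37 °C. Cells were lysed in 4% SDS buffer, pH 7.4. 50 μg of lysate was resolved by 12% SDS-PAGE and blotted for acetyl-p53 K382 antibody, with β-actin as loading control. Detection was by ECL.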

Row | Compound | IC50 [1] [nM] | Activity [2] | IC50 [3] [nM] | IC50 [4] [nM] | inhibition [5] | inhibition [6] | inhibition [7] | Ratio IC50 (Homo sapiens) | inhibition [8]
1 | CCCCCCCCCCCCCC(=S)NCCCC[C@H](NC(=O)OCc1ccccc1)C(=O)Nc1ccccc1 | > 100000 | Non-Toxic | – | – | – | – | – | – | –
2 | CNC(=S)NCCCC[C@H](NC(=O)OCc1ccccc1)C(=O)Nc1cccc(O)c1 | > 100000 | – | > 100000 | > 100000 | – | – | – | – | –
3 | CCCNC(=S)NCCCC[C@H](NC(=O)OCc1ccccc1)C(=O)Nc1cccc(O)c1 | > 100000 | – | > 100000 | > 100000 | inactive | inactive | inactive | – | –
4 | CCCCCNC(=S)NCCCC[C@H](NC(=O)OCc1ccccc1)C(=O)Nc1cccc(O)c1 | > 100000 | – | 34000 | 1000 | Active | Active | Active | 34 | –
5 | NC(=O)C1CCCc2c1[nH]c1ccc(Cl)cc21 (configuration not stated) | – | – | – | – | – | – | Active | – | –
6 | CCCCCCCCCCNC(=S)NCCCC[C@H](NC(=O)OCc1ccccc1)C(=O)Nc1cccc(O)c1 | > 100000 | – | 450 | 36 | Active | Active | Active | 12 | Dose-dependent effect
7 | CCCCCCCNC(=S)NCCCC[C@H](NC(=O)OCc1ccccc1)C(=O)Nc1ccccc1 | – | – | 22000 | 160 | – | – | – | – | –
8 | CCCCCCCCNC(=S)NCCCC[C@H](NC(=O)OCc1ccccc1)C(=O)Nc1cccc(O)c1 | > 100000 | – | 1000 | 120 | – | – | – | 8 | –
9 | CCCCCCNC(=S)NCCCC[C@H](NC(=O)OCc1ccccc1)C(=O)Nc1ccccc1 | – | – | 30000 | 640 | – | – | – | – | –
10 | CCCCCCCCCCCCNC(=S)NCCCC[C@H](NC(=O)OCc1ccccc1)C(=O)Nc1ccccc1 | > 200000 | – | > 200000 | 81 | – | – | – | – | –
11 | CCCCCCCCCCCCNC(=S)NCCCC[C@H](NC(=O)OCc1ccccc1)C(=O)Nc1cccc(O)c1 | > 100000 | – | 1000 | 60 | – | – | – | 17 | –
